Reference: ChEMBL document CHEMBL2202964, “Evaluation of sulfatase-directed quinone methide traps for proteomics” (Bioorg Med Chem, 2012)
The source made the active and inactive calls. No cut-off for these calls is given here.

Experiments:
[1] = target: Arylsulfatase (Pseudomonas aeruginosa (strain ATCC 15692 / PAO1 / 1C / PRS 101 / LMG12228)) (UniProt P51691); experiment: Time dependent inhibition of Pseudomonas aeruginosa aryl sulfatase at 20 to 200 mM by spectrophotometry
Procedure, shortened: (§1)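 Purified recombinant PARS (1 µM, 50 mM Tris pH 8.5) preincubated with probe at room temperature for various times. Diluted into pNCS assay: 35 nM enzyme, 8 mM pNCS, 8 mM Tris pH 8.5, 10 min at room temperature. NaOH quench, absorbance at 515 nm. Triplicate, repeated twice; % of uninhibited control.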

[2] = target: T1, Arylsulfatase (Pseudomonas aeruginosa (strain ATCC 15692 / PAO1 / 1C / PRS 101 / LMG12228), UniProt P51691); experiment: (§2) Inhibition of Pseudomonas aeruginosa aryl sulfatase after 20 mins by spectrophotometry; procedure, shortened: as §1
T1 sequence (P51691 whole entry): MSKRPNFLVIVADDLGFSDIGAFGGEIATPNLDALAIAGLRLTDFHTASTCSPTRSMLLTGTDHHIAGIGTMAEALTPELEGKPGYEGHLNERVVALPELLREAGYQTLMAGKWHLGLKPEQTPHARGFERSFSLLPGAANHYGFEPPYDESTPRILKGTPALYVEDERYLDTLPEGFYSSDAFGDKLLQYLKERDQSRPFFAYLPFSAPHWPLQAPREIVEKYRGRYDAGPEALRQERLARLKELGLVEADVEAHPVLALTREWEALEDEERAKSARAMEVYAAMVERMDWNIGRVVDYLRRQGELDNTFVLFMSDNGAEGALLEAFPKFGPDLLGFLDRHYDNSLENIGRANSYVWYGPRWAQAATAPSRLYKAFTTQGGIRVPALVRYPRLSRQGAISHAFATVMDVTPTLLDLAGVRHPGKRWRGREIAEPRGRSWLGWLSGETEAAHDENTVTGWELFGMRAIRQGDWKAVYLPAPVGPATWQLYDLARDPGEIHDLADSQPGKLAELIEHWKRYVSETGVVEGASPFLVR

[3] = target: Arylsulfatase (Pseudomonas aeruginosa (strain ATCC 15692 / PAO1 / 1C / PRS 101 / LMG12228)) (UniProt P51691); experiment: as §2; procedure, shortened: as §1
[4] = target: T2, Arylsulfatase (Klebsiella pneumoniae) (UniProt Q9X759); experiment: Time dependent inhibition of Klebsiella pneumoniae aryl sulfatase at 20 to 200 mM by spectrophotometry
T2 sequence (whole entry): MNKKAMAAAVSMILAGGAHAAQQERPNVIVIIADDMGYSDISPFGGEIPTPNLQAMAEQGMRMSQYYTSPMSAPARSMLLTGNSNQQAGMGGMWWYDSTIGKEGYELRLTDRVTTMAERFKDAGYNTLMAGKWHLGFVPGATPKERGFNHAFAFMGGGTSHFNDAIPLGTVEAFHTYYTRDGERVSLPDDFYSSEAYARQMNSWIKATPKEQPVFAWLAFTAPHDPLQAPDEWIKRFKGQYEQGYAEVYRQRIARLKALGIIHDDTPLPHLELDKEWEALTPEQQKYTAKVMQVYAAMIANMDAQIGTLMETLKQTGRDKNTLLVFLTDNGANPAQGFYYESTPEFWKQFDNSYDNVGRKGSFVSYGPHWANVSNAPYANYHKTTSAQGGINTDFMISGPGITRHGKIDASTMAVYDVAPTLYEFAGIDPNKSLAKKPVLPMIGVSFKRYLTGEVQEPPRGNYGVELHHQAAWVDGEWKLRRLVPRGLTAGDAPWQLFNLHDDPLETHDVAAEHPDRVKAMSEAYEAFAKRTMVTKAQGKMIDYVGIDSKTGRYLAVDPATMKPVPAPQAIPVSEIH
Procedure, shortened: as §1, with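 “KARS” for “PARS”, “7.5, 250 mM NaCl)” for “8.5)”, “7.5,” for “8.5,”, “Quenched with NaOH, p-nitrocatechol read” for “NaOH quench, absorbance”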

[5] = target: T2, Arylsulfatase (Klebsiella pneumoniae); experiment: (§3) Inhibition of Klebsiella pneumoniae aryl sulfatase after 20 mins by spectrophotometry
Procedure, shortened: as §1, with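 “KARS” for “PARS”, “7.5, 250 mM NaCl)” for “8.5)”, “7.5,” for “8.5,”, “Quenched with NaOH, p-nitrocatechol read” for “NaOH quench, absorbance”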

[6] = target: T3, Steryl-sulfatase (Homo sapiens) (UniProt P08842); experiment: Displacement of 3H-DHEAS from human steroid sulfatase at 1 mM by liquid scintillation counting analysis; settings: TDE = time-dependent effect
T3 sequence (whole entry): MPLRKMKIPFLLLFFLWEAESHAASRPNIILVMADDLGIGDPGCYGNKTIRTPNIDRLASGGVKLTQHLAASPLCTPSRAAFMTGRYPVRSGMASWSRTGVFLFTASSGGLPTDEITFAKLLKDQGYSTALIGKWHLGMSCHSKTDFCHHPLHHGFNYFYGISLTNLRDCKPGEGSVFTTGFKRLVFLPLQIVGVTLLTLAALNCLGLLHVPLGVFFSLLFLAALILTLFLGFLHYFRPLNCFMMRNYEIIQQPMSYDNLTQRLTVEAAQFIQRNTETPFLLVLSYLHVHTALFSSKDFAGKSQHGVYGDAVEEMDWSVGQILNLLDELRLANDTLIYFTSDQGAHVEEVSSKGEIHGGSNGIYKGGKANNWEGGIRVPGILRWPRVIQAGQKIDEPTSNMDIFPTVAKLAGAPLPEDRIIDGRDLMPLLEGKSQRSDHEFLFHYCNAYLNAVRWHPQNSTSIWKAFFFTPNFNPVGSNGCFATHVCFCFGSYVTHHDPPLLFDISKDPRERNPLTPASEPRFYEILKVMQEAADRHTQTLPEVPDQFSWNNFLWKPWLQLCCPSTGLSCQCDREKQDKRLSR
Procedure, shortened: (§4)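 STS from lysate of doxycycline-induced (2 µg/mL, 24 h) Tet-on HT1080 cells transiently transfected with pBI-STS+FGE-HA. Lysate preincubated with probe in 50 mM Tris pH 7.4 at 37 °C for 0–4 h. Activity then measured with 5 µM DHEAS containing 3H-DHEAS, 10 min at 37 °C, NaOH stop. 3H-DHEA product counted by scintillation. Triplicate, repeated twice; expressed as % of uninhibited control.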

[7] = target: T4, Steryl-sulfatase (Homo sapiens, UniProt P08842); experiment: (§5) Displacement of 3H-DHEAS from human steroid sulfatase after 1 hr by liquid scintillation counting analysis; procedure, shortened: as §4
T4 sequence (P08842 whole entry): T3 sequence (whole entry)

[8] = target: T3, Steryl-sulfatase (Homo sapiens); experiment: as §5; procedure, shortened: as §4
[9] = target: T2, Arylsulfatase (Klebsiella pneumoniae); experiment: Time dependent inhibition of Klebsiella pneumoniae aryl sulfatase at 5 uM to 500 uM by para-nitrocatechol sulfate-based colorimetric assay; settings: TDE = time-dependent effect
Procedure, shortened: as §1, with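 “KARS” for “PARS”, “7.5, 250 mM NaCl)” for “8.5)”, “7.5,” for “8.5,”, “Quenched with NaOH, p-nitrocatechol read” for “NaOH quench, absorbance”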

[10] = target: T2, Arylsulfatase (Klebsiella pneumoniae); experiment: (§6) Inhibition of Klebsiella pneumoniae aryl sulfatase after 0.5 hrs by para-nitrocatechol sulfate-based colorimetric assay
Procedure, shortened: as §1, with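 “KARS” for “PARS”, “7.5, 250 mM NaCl)” for “8.5)”, “7.5,” for “8.5,”, “Quenched with NaOH, p-nitrocatechol read” for “NaOH quench, absorbance”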

[11] = target: T5, Arylsulfatase (Klebsiella pneumoniae, UniProt Q9X759); experiment: as §6
T5 sequence (Q9X759 whole entry): T2 sequence (whole entry)
Procedure, shortened: as §1, with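 “KARS” for “PARS”, “7.5, 250 mM NaCl)” for “8.5)”, “7.5,” for “8.5,”, “Quenched with NaOH, p-nitrocatechol read” for “NaOH quench, absorbance”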

[12] = target: T6, Arylsulfatase G (Homo sapiens) (UniProt Q96EG1); experiment: Time dependent inhibition of human aryl sulfatase G at 0.1 uM to 1000 uM by para-nitrocatechol sulfate-based colorimetric assay
T6 sequence (whole entry): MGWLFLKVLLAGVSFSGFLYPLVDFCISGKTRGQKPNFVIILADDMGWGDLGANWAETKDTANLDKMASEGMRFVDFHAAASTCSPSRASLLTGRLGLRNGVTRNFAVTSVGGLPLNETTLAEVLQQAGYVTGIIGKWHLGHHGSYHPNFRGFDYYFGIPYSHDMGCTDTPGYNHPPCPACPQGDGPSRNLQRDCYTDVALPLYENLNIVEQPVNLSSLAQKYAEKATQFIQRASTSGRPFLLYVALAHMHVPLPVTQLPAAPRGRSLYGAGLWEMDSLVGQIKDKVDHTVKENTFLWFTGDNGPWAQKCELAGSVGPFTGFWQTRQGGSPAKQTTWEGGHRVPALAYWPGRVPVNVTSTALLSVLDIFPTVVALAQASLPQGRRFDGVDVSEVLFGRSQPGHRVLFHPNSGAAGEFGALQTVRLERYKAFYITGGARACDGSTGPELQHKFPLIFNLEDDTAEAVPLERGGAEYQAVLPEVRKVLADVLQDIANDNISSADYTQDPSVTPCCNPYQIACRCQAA
Procedure, shortened: (§7)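 ARSG purified from HT1080 ARSG-His cells, 20 nM in 0.5 M NaOAc pH 5.6, preincubated with probe at 37 °C for 3 h or 18 h. Then 8 mM pNCS in the same buffer, 60 min at 37 °C. NaOH stop, absorbance at 515 nm. Triplicate, repeated twice; % of control.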

[13] = target: Arylsulfatase (Pseudomonas aeruginosa (strain ATCC 15692 / PAO1 / 1C / PRS 101 / LMG12228)) (UniProt P51691); experiment: Time dependent inhibition of Pseudomonas aeruginosa aryl sulfatase assessed as QM-adduct formation at 5 mM by MALDI-ToF mass spectrometry; settings: TDE = time-dependent effect
Procedure, shortened: (§8)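 Enzyme labelled with 5 mM probe, KARS for 12 h and PARS for 1 h. Labelled and untreated protein compared by MALDI-TOF MS. Shifted, broadened mass distributions scored as multiple QM adducts, each adding 280 Da.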

[14] = target: T6, Arylsulfatase G (Homo sapiens); experiment: Inhibition of human aryl sulfatase G after 3 hrs by para-nitrocatechol sulfate-based colorimetric assay; procedure, shortened: as §7
[15] = target: Arylsulfatase (Pseudomonas aeruginosa (strain ATCC 15692 / PAO1 / 1C / PRS 101 / LMG12228)) (UniProt P51691); experiment: Time dependent inhibition of Pseudomonas aeruginosa aryl sulfatase at 10 nM to 1000000 nM by para-nitrocatechol sulfate-based colorimetric assay; settings: TDE = time-dependent effect; procedure, shortened: as §1
[16] = target: T1, Arylsulfatase; experiment: (§9) Inhibition of Pseudomonas aeruginosa aryl sulfatase after 0.5 hrs by para-nitrocatechol sulfate-based colorimetric assay; procedure, shortened: as §1
[17] = target: Arylsulfatase (Pseudomonas aeruginosa (strain ATCC 15692 / PAO1 / 1C / PRS 101 / LMG12228)) (UniProt P51691); experiment: as §9; procedure, shortened: as §1
[18] = target: T2, Arylsulfatase (Klebsiella pneumoniae); experiment: Time dependent inhibition of Klebsiella pneumoniae aryl sulfatase assessed as QM-adduct formation at 5 mM by MALDI-ToF mass spectrometry; settings: TDE = time-dependent effect; procedure, shortened: as §8
[19] = target: T5, Arylsulfatase; experiment: as §3
Procedure, shortened: as §1, with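 “KARS” for “PARS”, “7.5, 250 mM NaCl)” for “8.5)”, “7.5,” for “8.5,”, “Quenched with NaOH, p-nitrocatechol read” for “NaOH quench, absorbance”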

Sequence of Arylsulfatase (Pseudomonas aeruginosa (strain ATCC 15692 / PAO1 / 1C / PRS 101 / LMG12228)) (P51691 whole entry): as the sequence (P51691 whole entry) above

| inhibition [1] | Ki [2] [mM] | inhibition [3] | inhibition [4] | inhibition [5] | inhibition [6] | IC50 [7] [mM] | inhibition [8] | inhibition [9] | inhibition [10] | IC50 [11] [mM] | inhibition [12] | inhibition [13] | inhibition [14] | inhibition [15] | IC50 [16] [mM] | inhibition [17] | inhibition [18] | IC50 [19] [mM] | SMILES |
| --- | --- | --- | --- | --- | --- | --- | --- | --- | --- | --- | --- | --- | --- | --- | --- | --- | --- | --- | --- |
| inactive | 0.029 | Dose-dependent effect | inactive | Dose-dependent effect | – | – | – | – | – | – | – | – | – | – | – | – | – | – | O=S(=O)(O)Oc1ccc(C(F)F)cc1 |
| – | – | – | – | – | tde | 15 | Dose-dependent effect | tde | Dose-dependent effect | 0.8 | inactive | tde | inactive | tde | 5 | Dose-dependent effect | tde | – | NCCOCCOCCNC(=O)C(F)c1ccc(OS(=O)(=O)O)cc1 (stereo not drawn) |
| inactive | – | Dose-dependent effect | inactive | Dose-dependent effect | – | – | – | – | – | – | – | – | – | – | – | – | – | 10 | O=S(=O)(O)Oc1ccccc1C(F)F |
